From ChEMBL document CHEMBL1671846, “Discovery of a potent and short-acting oral calcilytic with a pulsatile secretion of parathyroid hormone” (ACS Med Chem Lett, 2011)
The source made the active and inactive calls. The rule behind the calls is not given here.

Legend:
[1] = test system: Rattus norvegicus; assay: Antiosteoporotic activity in rat assessed as increase of serum parathyroid hormone level at 30 mg/kg, po after 15 to 30 mins relative to control; type: functional
How it was run: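 Rats (n = 5) dosed orally. Serum PTH 1−34 measured, and the peak increase (Δ), taken at 15 or 30 min after dosing, compared with levels in vehicle-treated control rats.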

[2] = molecular target: Cytochrome P450 2D6 (Homo sapiens, UniProt P10635); assay: Inhibition of CYP2D6; type: ADME
Sequence of Cytochrome P450 2D6 (P10635 whole entry): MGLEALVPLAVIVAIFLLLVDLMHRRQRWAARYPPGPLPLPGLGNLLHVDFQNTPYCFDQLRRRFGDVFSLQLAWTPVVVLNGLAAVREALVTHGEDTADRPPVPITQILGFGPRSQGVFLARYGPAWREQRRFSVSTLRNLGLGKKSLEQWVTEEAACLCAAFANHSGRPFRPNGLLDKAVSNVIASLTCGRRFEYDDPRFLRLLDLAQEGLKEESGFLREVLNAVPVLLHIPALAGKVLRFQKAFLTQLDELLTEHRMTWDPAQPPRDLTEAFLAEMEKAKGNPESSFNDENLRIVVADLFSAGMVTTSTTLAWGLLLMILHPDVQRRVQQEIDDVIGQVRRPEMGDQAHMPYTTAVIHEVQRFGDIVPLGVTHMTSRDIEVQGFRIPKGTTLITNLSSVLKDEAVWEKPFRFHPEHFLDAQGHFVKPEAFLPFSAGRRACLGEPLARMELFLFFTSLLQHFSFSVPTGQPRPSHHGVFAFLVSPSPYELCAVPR

[3] = molecular target: T1, Extracellular calcium-sensing receptor (Homo sapiens, UniProt P41180); assay: Antagonist activity at human CaSR expressed in rat PC12h cells by reporter gene assay; type: functional, cell-based, PC-12
T1 sequence (P41180 whole entry): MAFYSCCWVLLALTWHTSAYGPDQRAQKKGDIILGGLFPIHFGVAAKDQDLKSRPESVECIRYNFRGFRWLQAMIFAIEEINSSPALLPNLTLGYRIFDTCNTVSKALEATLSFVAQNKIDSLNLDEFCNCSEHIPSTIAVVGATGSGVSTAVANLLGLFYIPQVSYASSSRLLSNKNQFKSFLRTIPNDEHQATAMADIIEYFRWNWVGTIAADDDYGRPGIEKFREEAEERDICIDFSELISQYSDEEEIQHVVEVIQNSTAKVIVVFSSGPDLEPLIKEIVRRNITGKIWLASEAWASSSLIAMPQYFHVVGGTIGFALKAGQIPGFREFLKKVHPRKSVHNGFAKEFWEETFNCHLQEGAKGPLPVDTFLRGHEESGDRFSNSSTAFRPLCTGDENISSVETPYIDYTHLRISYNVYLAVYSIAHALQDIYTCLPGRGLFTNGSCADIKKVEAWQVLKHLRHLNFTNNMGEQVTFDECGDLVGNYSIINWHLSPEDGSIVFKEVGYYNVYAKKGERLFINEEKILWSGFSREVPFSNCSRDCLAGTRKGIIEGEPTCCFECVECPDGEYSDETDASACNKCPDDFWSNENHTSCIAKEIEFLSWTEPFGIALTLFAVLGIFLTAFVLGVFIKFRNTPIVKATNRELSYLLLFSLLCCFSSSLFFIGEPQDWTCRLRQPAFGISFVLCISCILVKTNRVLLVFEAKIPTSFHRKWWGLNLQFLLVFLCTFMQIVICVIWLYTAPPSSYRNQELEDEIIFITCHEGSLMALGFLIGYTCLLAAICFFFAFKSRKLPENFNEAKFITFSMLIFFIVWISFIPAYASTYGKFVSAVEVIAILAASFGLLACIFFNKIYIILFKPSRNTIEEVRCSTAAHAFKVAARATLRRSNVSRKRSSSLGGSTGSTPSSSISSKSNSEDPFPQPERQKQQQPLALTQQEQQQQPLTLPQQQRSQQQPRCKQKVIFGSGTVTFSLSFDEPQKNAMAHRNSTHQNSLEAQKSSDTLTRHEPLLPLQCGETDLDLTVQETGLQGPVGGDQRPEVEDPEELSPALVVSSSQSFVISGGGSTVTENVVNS
How it was run: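 Human CaSR antagonism measured by reporter gene assay in PC12h cells. Values are means of three experiments.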

[4] = test system: Rattus norvegicus; assay: Antiosteoporotic activity in rat assessed as increase of serum parathyroid hormone level at 3 mg/kg, po after 15 to 30 mins relative to control; type: functional
How it was run: (§1)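 Rats (n = 5) dosed orally. Serum PTH 1−34 peak increase (Δ) measured at 15 or 30 min and compared with vehicle-treated controls. Scored against the peak given by a 30 mg/kg oral reference aminopropandiol calcilytic: ++ >80%, + 50−80%, below that <50%.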

[5] = test system: Rattus norvegicus; assay: Antiosteoporotic activity in rat assessed as increase of serum parathyroid hormone level at 1 mg/kg, po after 15 to 30 mins relative to control; type: functional; how it was run: as §1
[6] = test system: Rattus norvegicus; assay: Antiosteoporotic activity in rat assessed as increase of serum parathyroid hormone level at 10 mg/kg, po after 15 to 30 mins relative to control; type: functional; how it was run: as §1
[7] = Oral bioavailability in rat at 1 mg/kg; type: ADME, organism-based; conditions: in vivo, read-out: Activity
[8] = Cmax in rat at 1 mg/kg, po; type: ADME, organism-based; set-up: dose 1 mg/kg, route oral; conditions: in vivo
[9] = Half life in rat at 1 mg/kg, po; type: ADME, organism-based; set-up: dose 1 mg/kg, route oral; conditions: in vivo
[10] = molecular target: D(1A) dopamine receptor (Homo sapiens) (UniProt P21728); assay: Inhibition of dopamine D1 receptor up to 10 uM
Sequence of D(1A) dopamine receptor (Homo sapiens) (P21728 whole entry): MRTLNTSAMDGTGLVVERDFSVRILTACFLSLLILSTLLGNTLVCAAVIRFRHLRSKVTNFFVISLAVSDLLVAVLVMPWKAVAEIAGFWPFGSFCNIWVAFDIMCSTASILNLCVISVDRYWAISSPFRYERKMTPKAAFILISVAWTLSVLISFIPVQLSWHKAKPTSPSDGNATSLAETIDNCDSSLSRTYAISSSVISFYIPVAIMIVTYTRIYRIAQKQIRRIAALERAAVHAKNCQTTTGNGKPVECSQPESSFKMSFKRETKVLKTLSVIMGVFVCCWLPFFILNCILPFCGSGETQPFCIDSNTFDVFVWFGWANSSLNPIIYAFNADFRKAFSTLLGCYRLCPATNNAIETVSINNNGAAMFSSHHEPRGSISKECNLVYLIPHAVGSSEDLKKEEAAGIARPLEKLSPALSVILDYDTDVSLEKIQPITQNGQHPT

[11] = molecular target: Beta-2 adrenergic receptor (Homo sapiens, UniProt P07550); assay: Inhibition of beta2 adrenergic receptor
Sequence of Beta-2 adrenergic receptor (P07550 whole entry): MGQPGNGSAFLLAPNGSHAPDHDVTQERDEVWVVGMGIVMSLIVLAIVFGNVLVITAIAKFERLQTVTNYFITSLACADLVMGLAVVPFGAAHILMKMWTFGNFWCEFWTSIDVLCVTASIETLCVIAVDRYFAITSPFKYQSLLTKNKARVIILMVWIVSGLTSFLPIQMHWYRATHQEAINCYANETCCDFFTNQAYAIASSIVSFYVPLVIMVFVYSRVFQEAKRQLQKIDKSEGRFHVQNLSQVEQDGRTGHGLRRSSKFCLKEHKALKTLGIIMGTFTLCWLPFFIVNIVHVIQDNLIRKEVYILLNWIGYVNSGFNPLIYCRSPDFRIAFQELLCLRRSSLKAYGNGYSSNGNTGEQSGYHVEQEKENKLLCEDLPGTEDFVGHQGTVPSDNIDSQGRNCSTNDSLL

[12] = test system: Rattus norvegicus; assay: Antiosteoporotic activity in rat assessed as increase of serum parathyroid hormone level at 3 mg/kg, po after 15 mins; type: functional, organism-based; set-up: dose 3 mg/kg
How it was run: (§2)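 Time course in rats (n = 5) after oral dosing of the hemisulfate salt. Serum PTH 1−34 levels followed over time, expressed as mean ± standard deviation.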

[13] = Inhibition of serotonin receptor up to 10 uM
[14] = Inhibition of alpha2 adrenergic receptor up to 10 uM
[15] = test system: Rattus norvegicus; assay: Antiosteoporotic activity in rat assessed as increase of serum parathyroid hormone level at 3 mg/kg, po after 2 hrs; type: functional, organism-based; set-up: dose 3 mg/kg; how it was run: as §2
[16] = test system: Rattus norvegicus; assay: Antiosteoporotic activity in po dosed rat assessed as increase of serum parathyroid hormone level after 15 to 30 mins; type: functional, organism-based; how it was run: as §1
[17] = Tmax in rat at 1 mg/kg, po; type: ADME, organism-based; set-up: dose 1 mg/kg, route oral; conditions: in vivo

Compound | IC50 [2] [nM] | IC50 [3] [nM] | Activity [4] [%] | further results
Cc1ccccc1[C@H](OC[C@H](O)CNC(C)(C)Cc1ccc2ccccc2c1)C1CC1 | – | – | – | fold change (FC) [1]: 2
CC(C)(Cc1ccc2ccccc2c1)NC[C@@H](O)CO[C@@H](c1ccccc1CO)C1CC1 | 1200 | 18 | – | –
C[C@@H](OC[C@H](O)CNC(C)(C)Cc1ccc2ccccc2c1)c1ccccc1CC(=O)O | – | 2200 | – | –
C[C@@H](OC[C@H](O)CNC(C)(C)Cc1ccc2ccccc2c1)c1ccccc1CCC(=O)O | – | 24 | 50 | –
C[C@@H](OC[C@H](O)CNC(C)(C)Cc1ccc2ccccc2c1)c1ccccc1-c1ccc(C(=O)O)cc1 | > 10000 | 4 | 50 | Activity [5]: <50%; Activity [6]: >80%
C[C@@H](OC[C@H](O)CNC(C)(C)Cc1ccc(Cl)c(F)c1)c1ccccc1-c1ccc(C(=O)O)cc1 | – | 23 | >80 | Activity [5]: 50%
Cc1cc(-c2ccccc2[C@@H](C)OC[C@H](O)CNC(C)(C)Cc2ccc3ccccc3c2)ccc1C(=O)O | – | 5 | >80 | Activity [5]: <50%
CC(C)(Cc1ccc2ccccc2c1)NC[C@@H](O)COC(c1ccccc1C(=O)O)C1CC1 (mixture of isomers) | > 10000 | > 3000 | – | –
CC(C)(Cc1ccc2ccccc2c1)NC[C@@H](O)COC(c1cccc(C(=O)O)c1)C1CC1 (mixture of isomers) | > 10000 | 960 | – | –
CC(C)(Cc1ccc2ccccc2c1)NC[C@@H](O)COC(c1ccc(C(=O)O)cc1)C1CC1 (mixture of isomers) | – | > 3000 | – | –
CC(OC[C@H](O)CNC(C)(C)Cc1ccc2ccccc2c1)c1ccccc1C(=O)O (mixture of isomers) | – | > 3000 | – | –
CC(OC[C@H](O)CNC(C)(C)Cc1ccc2ccccc2c1)c1ccc(-c2ccc(C(=O)O)cc2)cc1 (mixture of isomers) | – | 1500 | – | –
CC(OC[C@H](O)CNC(C)(C)Cc1ccc2ccccc2c1)c1cccc(-c2ccc(C(=O)O)cc2)c1 (mixture of isomers) | – | 18 | – | –
CC(OC[C@H](O)CNC(C)(C)Cc1ccc2ccccc2c1)c1ccccc1-c1ccc(C(=O)O)cc1 (mixture of isomers) | – | 11 | – | –
Cc1cc(-c2ccccc2[C@@H](C)OC[C@H](O)CNC(C)(C)Cc2ccc(Cl)c(F)c2)ccc1C(=O)O [ENCALERET] | 11000 | 12 | >80 | bioavailability [7]: 64%; Cmax [8]: 475 ng/mL; half-life [9]: 1.8 h; Activity [10]: inactive; IC50 [11]: 1700 nM; Activity [12]: Active; Activity [13]: inactive; Activity [5]: >80%; Activity [14]: inactive; Activity [6]: >80%; Activity [15]: inactive; Activity [16]: Dose-dependent effect; Tmax [17]: 0.5 h
